“And” between values parts separate entries of the source, which are not always exact repeats. Equal entries are not always repeated.
Columns and labels:
[1] = system: U87 and PC3 tumor xenografts; test: NIRF imaging of QCP01 in tumor-bearing mice; format: in vivo, NOD/SCID mice
[2] = system: FAP-negative cell lines (PC3, NCIH226, and HCT116); test: In vitro fluorescence binding of QCP01 to FAP-negative cell lines; format: cell-based, human; details: any of the concentrations tested (50-0.78 nM)
[3] = system: FAP-positive cell lines (NCIH2228, U87, and SKMEL24); test: In vitro fluorescence binding of QCP01 to FAP-positive cell lines; format: cell-based, human; details: 1 h incubation, range 50-0.78 nM
[4] = system: DPP-IV; details: read-out: IC50 DPP-IV; cited from earlier work
[5] = system: FAP-positive U87 xenograft; test: Ex vivo biodistribution of [111In]QCP02, U87 xenograft; design: species or system NOD/SCID mice
Summary of the method: (§1)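 Male NOD/SCID mice (6–8 weeks) carried subcutaneous xenografts of 1 million U87 cells (left upper flank) and PC3 cells (right upper flank) in HBSS, used at 100–300 mm3. Radioligand was given as 0.37 MBq in 200 μL saline (<10% ethanol) via the tail vein. Groups (n = 4) were killed by CO2 at 5 min, 30 min, 1, 3, 6, 10 and 28 h. Weighed tissues were gamma-counted, decay-corrected against a standard dilution of the dose, and expressed as %ID/g.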

[6] = system: FAP-negative PC3 cells; test: Cellular uptake of [111In]QCP02 in PC3 cells; format: cell-based, human; details: 0.037 MBq, 30 min at 37 °C
[7] = system: U87 and PC3 tumor xenografts; test: SPECT-CT imaging of [111In]QCP02 in tumor-bearing mice; format: in vivo, NOD/SCID mice
[8] = system: FAP-positive U87 cells; test: Cellular uptake of [111In]QCP02 in U87 cells; format: cell-based, human; details: 0.037 MBq, 30 min at 37 °C
[9] = system: FAP-negative PC3 xenograft; test: Ex vivo biodistribution of [111In]QCP02, PC3 xenograft; design: species or system NOD/SCID mice
Summary of the method: as §1

[10] = system: FAP; details: read-out: IC50 FAP; cited from earlier work
[11] = system: FAP-positive cell lines (U87, NCIH228, and SKMEL24); details: inhibitor 10^-10 to 10^-4 M, then 25 nM QCP01 for 1 h at 37 °C
[12] = 1 h post injection, 0.37 MBq via tail vein

For CC1(C)C(/C=C/C2=C(Oc3ccc(S(=O)(=O)O)cc3)C(=C/C=C3/N(CCCCS(=O)(=O)O)c4ccc(S(=O)(=O)O)cc4C3(C)C)/CCC2)=[N+](CCCCCC(=O)NCCCOc2ccc3nccc(C(=O)NCC(=O)N4CCC[C@H]4C#N)c3c2)c2ccc(S(=O)(=O)[O-])cc21 [QCP01], the “NIRF uptake in normal tissues” value ([1]; 5 nmol QCP01 via tail vein, 30 min after injection) was “mild degree (moderate in the kidney)”, the “NIRF uptake in PC3 tumors” value ([1]; 5 nmol QCP01 via tail vein, 30 min until 5 h, washout at 24 h) was “mild uptake” and the “NIRF uptake in U87 xenografts over time” value ([1]; 5 nmol QCP01 via tail vein, imaging 0.5-48 h) was “persisted up to 5 h after injection, with washout after 24 h”. For the same compound, the “ex vivo NIRF uptake of excised U87 tumor versus PC3 tumor” value ([1]; 5, 24, and 48 h after injection) was “higher QCP01 uptake than the PC3 tumor”, the “binding in FAP-negative cell lines” value [2] was “no specific binding” and the “concentration at which binding was saturated” value [3] was 50 nM. The “lowest concentration at which QCP01 binding was observed” value [3] was 1.56 nM.

For CC(C)[C@H](N)C(=O)N1CCC[C@H]1B(O)O [Val-boroPro], the IC50 [4] is listed as 22 ± 1 nM.

For N#C[C@@H]1CCCN1C(=O)CNC(=O)c1ccnc2ccc(OCCCNC(=O)CCC(C(=O)O)N3CCN(CC(=O)[O-])CCN(CC(=O)[O-])CCN(CC(=O)[O-])CC3)cc12.[111In+3] (stereo partly drawn) [[^111In]QCP02, [^111In]2,2′,2″-(10-(1-Carboxy-4-((3-((4-((2-((S)-2-cyanopyrrolidin-1-yl)-2-oxoethyl)carbamoyl)quinolin-6-yl)oxy)propyl)amino)-4-oxobutyl)-1,4,7,10-tetraazacyclododecane-1,4,7-triyl)triacetate], the “uptake in U87 tumor” value ([5]; 5 min post injection) was “over 10 % ID/g”, the “uptake in U87 tumor (peak)” value ([5]; 30 min post injection) was 18.2 % ID/g and 18.16 ± 11.67 % ID/g and the “uptake in U87 xenograft” value [5, 12] was 16.09 ± 4.17 % ID/g. The “uptake in U87 xenografts, blocked” value ([5]; 6 h post injection, co-injection of non-radioactive QCP02 (50 μg per mouse)) was 0.55 ± 0.23 % ID/g, the “uptake in U87 xenograft relative to PC3 xenograft” value ([5]; all time points) was 3–4 fold and the “time by which washout of radiotracer in U87 tumors was observed” value ([5]; post injection) was at most 28 h. For the same compound, the “binding of the incubated dose” value [6] was 0.01%, the “retention of uptake in U87 xenografts on SPECT-CT” value ([7]; 7.4 MBq via tail vein, uptake seen as early as 1 h post injection) was “up to 10 h” and the “uptake in PC3 xenografts on SPECT-CT” value ([7]; all imaging time points (1, 3, 6, 10, 28 h)) was “low uptake”. For the same compound, the “binding of the incubated dose” value [8] was “over 30%”, the “uptake in PC3 xenograft” value [9, 12] was 4.12 ± 0.36 % ID/g and the “uptake in PC3 tumor” value ([9]; all time points) was “less than 5 % ID/g”.

For N[C@@H](CC(=O)N1CCn2c(nnc2C(F)(F)F)C1)Cc1cc(F)c(F)cc1F [sitagliptin], the IC50 [10] is given as over 100000 nM and the “effect of pretreatment on QCP01 binding (fluorescence signal)” value [11] is given as “not inhibited”.

Reference: article PMC8214312 (Journal of medicinal chemistry, 2021)
